Legend:
[1] = Cytotoxicity against mouse SMB.s15 cells at 20 uM after 5 days by MTT assay; format: cell-based; settings: smb.s15, 120 h
Summary of the method: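 SMB.s15 cells at 12,000 cells/well, exposed to compound for 5 days at 37 °C (DMSO stock diluted via HBSS into medium). Viability measured by MTT assay per the reagent's standard protocol.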

[2] = (§1) Toxicity in zebrafish assessed as organism survival at 5 uM treated at 48 hrs post-fertilization measured after 3 days; format: organism-based, Danio rerio; settings: in vivo
Summary of the method: (§2)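 AB wild-type zebrafish embryos dechorionated with pronase at 48 hpf, 3 per well in methylene blue-free E3 medium. Dosed at 5 uM from 10 mM DMSO stocks (1% v/v DMSO). Kept at 28 °C for 72 h without food; survival scored at day 5 versus vehicle controls. Two experiments, each in triplicate.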

ScN2a = assay: Cytotoxicity against mouse ScN2a cells up to 32 uM; format: cell-based
Summary of the method: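 ScN2a cells seeded separately in 96-well plates. Calcein cell viability assay run in parallel with the ELISA screen, up to 32 uM maximum.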

[3] = Antiprion activity against PrPsc infected in mouse ScN2a cells assessed as complete clearance of PrPSc after 5 days by ELISA; format: cell-based; settings: 120 h
Summary of the method: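 ScN2a cells (N2a infected with RML prion strain) seeded at 4×10^5 cells/well in MEM with 10% FBS, GlutaMax, geneticin. Compound added 4 h after seeding, 0.5% final DMSO, 5 days at 37 °C. Lysates captured on D18 Fab-coated ELISA plates overnight at 4 °C, HRP-D13 detection, ABTS, absorbance at 405 nm. Dose-response curves from three independent experiments.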

[4] = Metabolic stability in mouse liver microsomes assessed as compound remaining after 30 mins by HPLC analysis; format: ADME, Microsome; settings: read-out: Stability
Summary of the method: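 Mouse liver microsomes (0.5 mg/mL stock) in 0.2 M potassium phosphate pH 7.0 with DL-isocitrate, MgCl2 and isocitrate dehydrogenase. Preincubated 5 min at 37 °C, then started with NADPH. Sampled at t=0 and after 30 min at 37 °C, quenched in ice-cold acetonitrile with internal standard. Analysed by C18 HPLC, UV at 267 nm, in triplicate.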

[5] = Toxicity in zebrafish assessed as mortality rate at 5 uM measured after 72 hrs; format: organism-based, Danio rerio; settings: in vivo, read-out: Activity; summary of the method: as §2
[6] = Antiprion activity against PrPsc infected in mouse SMB.s15 cells assessed as complete clearance of PrPSc after 5 days by dot blot analysis; format: cell-based; settings: SMB.s15, 120 h
Summary of the method: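 SMB.s15 cells (scrapie-infected, mesodermal origin) in Medium 199 with 10% newborn calf and 5% fetal calf serum, seeded at 12,000 cells/well, 24 h attachment. Compound added from DMSO stock via HBSS dilution, 5 days at 37 °C. Lysates dot-blotted, proteinase K digestion (1 h, 37 °C), guanidine thiocyanate, anti-PrP 6H4 mAb, ECL. Triplicate, PrPSc relative to DMSO-only control.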

Danio rerio = species on record: Danio rerio; assay: as §1; format: organism-based; settings: in vivo, 72 h, 5 µM; summary of the method: as §2

## COc1ccc(NC(=O)C(=O)c2c[nH]c3ccccc23)cc1
[1]
  Activity: Non-toxic
[2]
  survival at 72 h, 5 µM: 100%
ScN2a
  Activity: Non-toxic
[3]
  EC50: 91 nM
[4]
  remaining at 0.5 h: 67.9%
[5]
  mortality at 72 h, 5 µM: 20%
[6]
  EC50: 11 nM

## O=C(Nc1ccccc1)C(=O)c1c[nH]c2ccc(Cl)cc12
[1]
  Activity: Non-toxic
Danio rerio
  Activity: Toxic
ScN2a
  Activity: Non-toxic
[6]
  EC50: 1630 nM

## Cc1ccc(NC(=O)C(=O)c2c[nH]c3cc(C(C)C)ccc23)cc1
[1]
  Activity: Non-toxic
ScN2a
  Activity: Non-toxic
[4]
  remaining at 0.5 h: 82.6%
[5]
  mortality at 72 h, 5 µM: 20%
[6]
  EC50: 610 nM

## COc1ccc(NC(=O)C(=O)c2c[nH]c3cc([N+](=O)[O-])ccc23)cc1
[1]
  Activity: Non-toxic
Danio rerio
  Activity: Toxic
ScN2a
  Activity: Non-toxic
[4]
  remaining at 0.5 h: 90%
[6]
  EC50: 10.5 nM

## Cc1ccc(NC(=O)C(=O)c2c[nH]c3cc([N+](=O)[O-])ccc23)cc1
[1]
  Activity: Non-toxic
[2]
  survival at 72 h, 5 µM: 100%
ScN2a
  Activity: Non-toxic
[4]
  remaining at 0.5 h: 84.8%
[5]
  mortality at 72 h, 5 µM: 20%
[6]
  EC50: 35 nM

## COc1ccc(NC(=O)C(=O)c2c[nH]c3cccc(C)c23)cc1
[1]
  Activity: Non-toxic
[2]
  survival at 72 h, 5 µM: 100%
ScN2a
  Activity: Non-toxic
[6]
  EC50: 2360 nM

## Cc1ccc(NC(=O)C(=O)c2c[nH]c3cccc(C)c23)cc1
[1]
  Activity: Non-toxic
[2]
  survival at 72 h, 5 µM: 100%
ScN2a
  Activity: Non-toxic
[5]
  mortality at 72 h, 5 µM: 20%
[6]
  EC50: > 20000 nM

## Cc1cccc2[nH]cc(C(=O)C(=O)Nc3ccc(N4CCOCC4)cc3)c12
[1]
  Activity: Non-toxic
Danio rerio
  Activity: Toxic
ScN2a
  Activity: Non-toxic
[5]
  mortality at 72 h, 5 µM: 20%
[6]
  EC50: 680 nM

## COc1ccc(NC(=O)C(=O)c2c[nH]c3ccc(C)cc23)cc1
[1]
  Activity: Non-toxic
[2]
  survival at 72 h, 5 µM: 100%
ScN2a
  Activity: Non-toxic
[6]
  EC50: 880 nM

## Cc1ccc(NC(=O)C(=O)c2c[nH]c3ccc(C)cc23)cc1
[1]
  Activity: Non-toxic
Danio rerio
  Activity: Toxic
ScN2a
  Activity: Non-toxic
[5]
  mortality at 72 h, 5 µM: 20%
[6]
  EC50: 900 nM

## Cc1ccc2[nH]cc(C(=O)C(=O)Nc3ccc(N4CCOCC4)cc3)c2c1
[1]
  Activity: Non-toxic
Danio rerio
  Activity: Toxic
ScN2a
  Activity: Non-toxic
[5]
  mortality at 72 h, 5 µM: 20%
[6]
  EC50: 83 nM

## Cc1ccc2[nH]cc(C(=O)C(=O)Nc3ccccc3)c2c1
[1]
  Activity: Non-toxic
[2]
  survival at 72 h, 5 µM: 100%
ScN2a
  Activity: Non-toxic
[6]
  EC50: 11500 nM

## Cc1ccc(NC(=O)C(=O)c2c[nH]c3ccc(Cl)cc23)cc1
[1]
  Activity: Non-toxic
[2]
  survival at 72 h, 5 µM: 100%
ScN2a
  Activity: Non-toxic
[5]
  mortality at 72 h, 5 µM: 20%
[6]
  EC50: 560 nM

## O=C(Nc1ccc(N2CCOCC2)cc1)C(=O)c1c[nH]c2ccc(Cl)cc12
[1]
  Activity: Non-toxic
Danio rerio
  Activity: Toxic
ScN2a
  Activity: Non-toxic
[5]
  mortality at 72 h, 5 µM: 20%
[6]
  EC50: 69 nM

## COc1ccc(NC(=O)C(=O)c2c[nH]c3cc(C)ccc23)cc1
[1]
  Activity: Non-toxic
[2]
  survival at 72 h, 5 µM: 100%
ScN2a
  Activity: Non-toxic
[4]
  remaining at 0.5 h: 89.1%
[6]
  EC50: 12 nM

## Cc1ccc(NC(=O)C(=O)c2c[nH]c3cc(C)ccc23)cc1
[1]
  Activity: Non-toxic
[2]
  survival at 72 h, 5 µM: 100%
ScN2a
  Activity: Non-toxic
[4]
  remaining at 0.5 h: 90.2%
[5]
  mortality at 72 h, 5 µM: 20%
[6]
  EC50: 51 nM

## Cc1ccc2c(C(=O)C(=O)Nc3ccccc3)c[nH]c2c1
[1]
  Activity: Non-toxic
[2]
  survival at 72 h, 5 µM: 100%
ScN2a
  Activity: Non-toxic
[6]
  EC50: 44 nM

## COc1ccc(NC(=O)C(=O)c2c[nH]c3cc(Cl)ccc23)cc1
[1]
  Activity: Non-toxic
Danio rerio
  Activity: Toxic
ScN2a
  Activity: Non-toxic
[4]
  remaining at 0.5 h: 87.3%
[6]
  EC50: 9.9 nM

## Cc1ccc(NC(=O)C(=O)c2c[nH]c3cc(Cl)ccc23)cc1
[1]
  Activity: Non-toxic
[2]
  survival at 72 h, 5 µM: 100%
ScN2a
  Activity: Non-toxic
[4]
  remaining at 0.5 h: 85.6%
[5]
  mortality at 72 h, 5 µM: 20%
[6]
  EC50: 100 nM

## O=C(Nc1ccc(N2CCOCC2)cc1)C(=O)c1c[nH]c2cc(Cl)ccc12
[1]
  Activity: Non-toxic
ScN2a
  Activity: Non-toxic
[5]
  mortality at 72 h, 5 µM: 20%
[6]
  EC50: 7.3 nM

## O=C(Nc1ccccc1)C(=O)c1c[nH]c2cc(Cl)ccc12
[1]
  Activity: Non-toxic
[2]
  survival at 72 h, 5 µM: 100%
ScN2a
  Activity: Non-toxic
[6]
  EC50: 74 nM

## COc1ccc(NC(=O)C(=O)c2c[nH]c3c(C)cccc23)cc1
[1]
  Activity: Non-toxic
[2]
  survival at 72 h, 5 µM: 100%
ScN2a
  Activity: Non-toxic
[6]
  EC50: 150 nM

## Cc1ccc(NC(=O)C(=O)c2c[nH]c3c(C)cccc23)cc1
[1]
  Activity: Non-toxic
Danio rerio
  Activity: Toxic
ScN2a
  Activity: Non-toxic
[5]
  mortality at 72 h, 5 µM: 20%
[6]
  EC50: 1400 nM

## Cc1cccc2c(C(=O)C(=O)Nc3ccc(N4CCOCC4)cc3)c[nH]c12
[1]
  Activity: Non-toxic
[2]
  survival at 72 h, 5 µM: 100%
ScN2a
  Activity: Non-toxic
[5]
  mortality at 72 h, 5 µM: 20%
[6]
  EC50: 16 nM

## COc1ccc(NC(=O)C(=O)c2c[nH]c3c(Cl)cccc23)cc1
[1]
  Activity: Non-toxic
Danio rerio
  Activity: Toxic
ScN2a
  Activity: Non-toxic
[3]
  EC50: 247 nM
[6]
  EC50: 24 nM

## Cc1ccc(NC(=O)C(=O)c2c[nH]c3c(Cl)cccc23)cc1
[1]
  Activity: Non-toxic
[2]
  survival at 72 h, 5 µM: 100%
ScN2a
  Activity: Non-toxic
[3]
  EC50: 1260 nM
[5]
  mortality at 72 h, 5 µM: 20%
[6]
  EC50: 470 nM

## O=C(Nc1ccc(N2CCOCC2)cc1)C(=O)c1c[nH]c2c(Cl)cccc12
[1]
  Activity: Non-toxic
[2]
  survival at 72 h, 5 µM: 100%
ScN2a
  Activity: Non-toxic
[5]
  mortality at 72 h, 5 µM: 20%
[6]
  EC50: 7.2 nM

## O=C(Nc1ccc(-n2cccc2)cc1)C(=O)c1c[nH]c2cc(Cl)ccc12
[1]
  Activity: Non-toxic
Danio rerio
  Activity: Toxic
ScN2a
  Activity: Non-toxic
[6]
  EC50: 17 nM

## O=C(Nc1ccc(-n2cccn2)cc1)C(=O)c1c[nH]c2cc(Cl)ccc12
[1]
  Activity: Non-toxic
[2]
  survival at 72 h, 5 µM: 100%
ScN2a
  Activity: Non-toxic
[3]
  EC50: 175 nM
[4]
  remaining at 0.5 h: 96.7%
[6]
  EC50: 6.1 nM

## Cn1cc(C(=O)C(=O)Nc2ccc(-n3cccc3)cc2)c2ccc(Cl)cc21
[1]
  Activity: Non-toxic
[2]
  survival at 72 h, 5 µM: 100%
ScN2a
  Activity: Non-toxic
[6]
  EC50: 270 nM

## COc1ccc(NC(=O)C(=O)c2cn(C)c3cc(Cl)ccc23)cc1
[1]
  Activity: Non-toxic
Danio rerio
  Activity: Toxic
ScN2a
  Activity: Non-toxic
[6]
  EC50: 1630 nM

## Cn1cc(C(=O)C(=O)Nc2ccc(-n3cccc3)cc2)c2ccccc21
[1]
  Activity: Non-toxic
[2]
  survival at 72 h, 5 µM: 100%
ScN2a
  Activity: Non-toxic
[6]
  EC50: 170 nM

## O=C(Nc1ccc(-n2cccc2)cc1)C(=O)c1c[nH]c2cc(F)ccc12
[1]
  Activity: Non-toxic
[2]
  survival at 72 h, 5 µM: 100%
ScN2a
  Activity: Non-toxic
[6]
  EC50: 7.7 nM

## O=C(Nc1ccc(-n2cccn2)cc1)C(=O)c1c[nH]c2cc(F)ccc12
[1]
  Activity: Non-toxic
Danio rerio
  Activity: Toxic
ScN2a
  Activity: Non-toxic
[6]
  EC50: 1.2 nM

## COc1ccc(NC(=O)C(=O)c2c[nH]c3cc(F)ccc23)cc1
[1]
  Activity: Non-toxic
[2]
  survival at 72 h, 5 µM: 100%
ScN2a
  Activity: Non-toxic
[4]
  remaining at 0.5 h: 74.6%
[6]
  EC50: 13 nM

## COc1ccc(NC(=O)C(=O)c2c[nH]c3cc(C(C)C)ccc23)cc1
[1]
  Activity: Non-toxic
[2]
  survival at 72 h, 5 µM: 100%
ScN2a
  Activity: Non-toxic
[4]
  remaining at 0.5 h: 86.2%
[6]
  EC50: 330 nM

## COc1ccc(NC(=O)C(=O)c2c[nH]c3ccc(Cl)cc23)cc1
[1]
  Activity: Non-toxic
Danio rerio
  Activity: Toxic
ScN2a
  Activity: Non-toxic
[6]
  EC50: 470 nM

## COc1ccc(NC(=O)C(=O)c2cn(C)c3ccccc23)cc1
[1]
  Activity: Non-toxic
Danio rerio
  Activity: Toxic
ScN2a
  Activity: Non-toxic
[6]
  EC50: 68 nM

## O=C(Nc1ccc(N2CCOCC2)cc1)C(=O)c1c[nH]c2ccccc12
[1]
  Activity: Non-toxic
Danio rerio
  Activity: Toxic
ScN2a
  Activity: Non-toxic
[3]
  EC50: 65 nM
[5]
  mortality at 72 h, 5 µM: 20%
[6]
  EC50: 9 nM

From ChEMBL document CHEMBL1909628, “Discovery of 6-substituted indole-3-glyoxylamides as lead antiprion agents with enhanced cell line activity, improved microsomal stability and low toxicity” (Eur J Med Chem, 2011)
